In test [1] the target is T1, Serotonin 2 (5-HT2) receptor (Rattus norvegicus, UniProt P30994+P08909+P14842). As to the kind of experiment: Ability to inhibit binding of titreated spiperone to 5-hydroxytryptamine 2 receptor in rat brain frontal cortex membranes. Type of test: cell membranes, Membrane. The essentials: (§1)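 5HT-2 binding in rat frontal cortex membranes with [3H]spiperone as radioligand. Tested at eleven concentrations between 0.1 and 10 000 nM, each in duplicate. IC50 is the concentration that halves specific binding, obtained by curve fitting.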

The target of test [2] is Serotonin 1 (5-HT1) receptor (Rattus norvegicus, UniProt P28564+P30940+P19327+P28565). As to the kind of experiment: Ability to inhibit binding of titreated serotonin to the 5-hydroxytryptamine 1 receptor in rat brain frontal cortex membranes. Type of test: cell membranes, Membrane.
The test system of test [3] is Rattus norvegicus. As to the kind of experiment: In vivo serum corticosterone concentration in male Wistar rats after injecting 0.3 mg/kg of compound subcutaneously. Type of test: functional, organism-based. Further details: dose 0.3 mg/kg. In outline:
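Serum corticosterone in male Wistar rats, measured spectrofluorometrically and reported per 100 mL of serum.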

Test [4] is filed under the species Rattus norvegicus. As to the kind of experiment: Effect on 5HIAA (5-hydroxyindoleacetic acid) concentration in hypothalamus as an index of serotonin turnover in male Wistar rats expressed as percent of control. Type of test: functional. In outline:
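Hypothalamic 5-hydroxyindoleacetic acid in male Wistar rats, used as an index of serotonin turnover. Measured by liquid chromatography with electrochemical detection and expressed as percent of control.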

Test [5] addresses T1, Serotonin 2 (5-HT2) receptor. As to the kind of experiment: Ability to inhibit binding of titreated spiperone to the 5-hydroxytryptamine 2 receptor in rat brain frontal cortex membranes. The format is cell membranes, Membrane. The essentials: as §1

Usually IC50 stands for the point on the concentration scale where inhibition reaches its midpoint. Lower therefore signals inhibition by little substance.

As to `CCCN(CCC)C1Cc2cccc3[nH]cc(c23)C1` (stereo unspecified), the IC50 is reported as 723 nM in test [1] and 141 nM in test [2].

For the molecule `COc1ccc2[nH]cc3c2c1CC(N(C)C)C3` (stereo unspecified), in the test on Rattus norvegicus [3], the Concentration is 41 µg 100ml-1. The “5-HIAA level, % of control” value in the test listed under Rattus norvegicus [4] is listed as 65%. Further, the results for the IC50 in test [2] and in test [5] were 96 nM and 1756 nM, respectively.

`CCCN(CCC)C1Cc2c[nH]c3ccc(C(N)=O)c(c23)C1` (stereo unspecified) gave a Concentration with Rattus norvegicus [3] of 49 µg 100ml-1. Also, the “5-HIAA level, % of control” value in the test listed under Rattus norvegicus [4] is 61%. The IC50 was determined as 83 nM in test [2] and 4817 nM in test [5].

As to `CN(C)C1Cc2c[nH]c3ccc(C(N)=O)c(c23)C1` (stereo unspecified), the Concentration in the test with Rattus norvegicus [3] amounted to 9 µg 100ml-1. Further, in the test filed under Rattus norvegicus [4], the “5-HIAA level, % of control” value was found to be 99%. Moreover, the IC50 is given as 390 nM in test [2] and 5440 nM in test [5].

In the test with Rattus norvegicus [3], `CCCN(CCC)C1Cc2c[nH]c3ccc(Br)c(c23)C1` (stereo unspecified) registered a Concentration of 13 µg 100ml-1. In the test filed under Rattus norvegicus [4], the “5-HIAA level, % of control” value turned out to be 77%. The IC50 in test [1] is recorded as 15444 nM; in test [2] it was 241 nM.

In the case of `CCCN(CCC)C1Cc2c[nH]c3ccc(C#N)c(c23)C1` (stereo unspecified), the Concentration in the test with Rattus norvegicus [3] is 47 µg 100ml-1. The “5-HIAA level, % of control” value in the test filed under Rattus norvegicus [4] came out at 90%. In addition, the results for the IC50 in test [1] and in test [2] were 390 nM and 90 nM, respectively.

As to `CCCN(CCC)C1Cc2c[nH]c3ccc(OC)c(c23)C1` (stereo unspecified), in the test with Rattus norvegicus [3], the Concentration came to 48 µg 100ml-1. Besides, the “5-HIAA level, % of control” value in the test filed under Rattus norvegicus [4] was determined as 58%. In addition, the figures for the half-inhibitory concentration (IC50) in test [2] and in test [5] were 36 nM and 1179 nM, respectively.

For the origin of these results see ChEMBL document CHEMBL1124200, “6-substituted 1,3,4,5-tetrahydrobenz[cd]indol-4-amines: potent serotonin agonists” (J Med Chem, 1988).
